The target in data set [1] is Voltage-gated inwardly rectifying potassium channel KCNH2 (Homo sapiens, UniProt Q12809). In words: Inhibition of human ERG channel.
The test system of another data set is HCT-116. The data set is described as follows: Antiproliferative activity against human HCT116 cells after 72 hrs. Type of data set: functional, cell-based. The following applies: HCT-116, 72 h. The essentials: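 HCT116 cells seeded at 1 × 10³ cells/well and left to adhere overnight, then exposed to inhibitors for 72 h. MTS tetrazolium dye added and incubated a further 3 h, with absorbance read at 490 nm.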

A further data set deals with Histone deacetylase 1 (Homo sapiens, UniProt Q13547). The data set is described as follows: Inhibition of human HDAC1 expressed in Hi5 cells. Also on record: species or system BTI-TN-5B1-4. Put shortly:
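C-terminally FLAG-tagged HDAC1 purified on anti-FLAG M2 agarose. Development 30 min at ambient temperature, fluorescence read at ex 360/em 465 nm. IC50 taken from dose–response curves.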

Data set [2] in a line: Lipophilicity, log D at pH 7.4. Format: physicochemical. The note with it: buffer.
A short description of data set [3]: Solubility at pH 7.4. Format: physicochemical. The note with it: buffer.
A short description of data set [4]: Half life in rat at 63.6 umol/kg, po. Type of data set: ADME, organism-based. The note with it: in vivo.
A short description of data set [5]: Half life in rat at 2.5 umol/kg, iv. Type of data set: ADME, organism-based. The following applies: in vivo.
Data set [6] is described as follows: Clearance in rat at 2.5 umol/kg, iv. Format: ADME, organism-based. The note with it: in vivo.
A short description of data set [7]: Half life in rat at 56.7 umol/kg, po. Format: ADME, organism-based. The note with it: in vivo.
Data set [8] in a line: Volume of distribution at steady state in rat at 2.5 umol/kg, iv. Format: ADME, organism-based. The following applies: in vivo, read-out: Vdss.
Data set [9] in a line: Volume of distribution at steady state in rat at 5 umol/kg, iv. Format: ADME, organism-based. The following applies: in vivo, read-out: Vdss.
Data set [10] in a line: Clearance in rat at 5 umol/kg, iv. Type of data set: ADME, organism-based. The note with it: in vivo.
Data set [11] in a line: Half life in rat at 56.4 umol/kg, po. Format: ADME, organism-based. The following applies: in vivo.
Data set [12] in a line: Half life in rat at 55 umol/kg, po. The note with it: in vivo. Format: ADME, organism-based.
The nature of data set [13]: Half life in rat at 67.1 umol/kg, po. Type of data set: ADME, organism-based. The following applies: in vivo.
Data set [14] can be described thus: Half life in rat at 5 umol/kg, iv. Format: ADME, organism-based. The note with it: in vivo.
Data set [15] is described as follows: Half life in rat at 55.6 umol/kg, po. Type of data set: ADME, organism-based. The following applies: in vivo.
Data set [16] is described as follows: Half life in rat at 10 umol/kg, po. Type of data set: ADME, organism-based. The following applies: in vivo.
Data set [17] relates to Plasma. In words: Fraction unbound to rat plasma protein in rat. Format: ADME, cell-free.
Data set [18] is described as follows: Half life in Beagle dog at 0.8 umol/kg, iv. The following applies: in vivo. Type of data set: ADME, organism-based, Canis lupus familiaris.
The nature of data set [19]: Half life in rat at 65.2 umol/kg, po. Format: ADME, organism-based. The following applies: in vivo.
The nature of data set [20]: Clearance in Beagle dog at 0.8 umol/kg, iv. Format: ADME, organism-based, Canis lupus familiaris. The following applies: in vivo.
The nature of data set [21]: Half life in Beagle dog at 3 umol/kg, po. Format: ADME, organism-based, Canis lupus familiaris. The note with it: in vivo.
Data set [22] relates to Plasma. The data set is described as follows: Fraction unbound to […]. Type of data set: ADME, cell-free, Canis lupus familiaris.
Data set [23] in a line: Volume of distribution at steady state in Beagle dog at 0.8 umol/kg, iv. Type of data set: ADME, organism-based, Canis lupus familiaris. The note with it: in vivo, read-out: Vdss.
For data set [24], the system named is Plasma. In words: Fraction unbound to rat plasma protein in mouse. Type of data set: ADME, cell-free.
Data set [25] is described as follows: Half life in mouse at 65.2 umol/kg, po. Type of data set: ADME, organism-based. The following applies: in vivo.
Data set [26] in a line: Bioavailability in Beagle dog at 3 umol/kg, po. The note with it: in vivo. Format: ADME, organism-based, Canis lupus familiaris.

Molecules are shown by their SMILES. In brackets after ≈: the same amount, converted by molar mass.

Sequence of Voltage-gated inwardly rectifying potassium channel KCNH2 (Q12809 whole entry): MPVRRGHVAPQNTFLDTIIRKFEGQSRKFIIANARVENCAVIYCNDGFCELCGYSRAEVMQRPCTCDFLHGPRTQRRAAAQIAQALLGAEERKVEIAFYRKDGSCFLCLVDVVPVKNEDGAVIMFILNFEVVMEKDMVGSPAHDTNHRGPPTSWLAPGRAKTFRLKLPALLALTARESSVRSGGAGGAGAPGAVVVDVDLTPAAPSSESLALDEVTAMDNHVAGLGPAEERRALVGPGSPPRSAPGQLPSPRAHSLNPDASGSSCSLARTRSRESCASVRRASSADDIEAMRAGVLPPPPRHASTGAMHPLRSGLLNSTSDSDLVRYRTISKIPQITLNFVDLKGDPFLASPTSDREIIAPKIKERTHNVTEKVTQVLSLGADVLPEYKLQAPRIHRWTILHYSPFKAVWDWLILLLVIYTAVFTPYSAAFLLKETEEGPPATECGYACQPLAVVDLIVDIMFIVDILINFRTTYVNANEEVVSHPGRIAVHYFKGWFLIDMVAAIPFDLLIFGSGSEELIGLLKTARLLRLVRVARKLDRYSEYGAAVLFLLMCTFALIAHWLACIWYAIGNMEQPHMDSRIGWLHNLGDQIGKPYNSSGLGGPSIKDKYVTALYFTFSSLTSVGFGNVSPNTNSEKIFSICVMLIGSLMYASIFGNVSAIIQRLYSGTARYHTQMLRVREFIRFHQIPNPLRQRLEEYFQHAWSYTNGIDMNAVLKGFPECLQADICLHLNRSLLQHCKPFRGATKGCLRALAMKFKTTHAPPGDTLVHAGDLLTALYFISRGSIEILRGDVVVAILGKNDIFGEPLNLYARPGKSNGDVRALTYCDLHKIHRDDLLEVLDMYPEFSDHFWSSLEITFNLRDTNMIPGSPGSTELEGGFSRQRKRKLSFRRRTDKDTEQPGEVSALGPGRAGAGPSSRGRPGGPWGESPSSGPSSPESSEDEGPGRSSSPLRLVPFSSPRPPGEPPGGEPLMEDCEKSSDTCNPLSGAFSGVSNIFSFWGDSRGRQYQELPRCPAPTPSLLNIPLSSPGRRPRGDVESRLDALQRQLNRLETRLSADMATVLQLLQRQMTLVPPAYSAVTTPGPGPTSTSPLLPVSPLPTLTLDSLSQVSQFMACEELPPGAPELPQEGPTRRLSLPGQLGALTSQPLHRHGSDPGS
Sequence of Histone deacetylase 1 (Q13547 whole entry): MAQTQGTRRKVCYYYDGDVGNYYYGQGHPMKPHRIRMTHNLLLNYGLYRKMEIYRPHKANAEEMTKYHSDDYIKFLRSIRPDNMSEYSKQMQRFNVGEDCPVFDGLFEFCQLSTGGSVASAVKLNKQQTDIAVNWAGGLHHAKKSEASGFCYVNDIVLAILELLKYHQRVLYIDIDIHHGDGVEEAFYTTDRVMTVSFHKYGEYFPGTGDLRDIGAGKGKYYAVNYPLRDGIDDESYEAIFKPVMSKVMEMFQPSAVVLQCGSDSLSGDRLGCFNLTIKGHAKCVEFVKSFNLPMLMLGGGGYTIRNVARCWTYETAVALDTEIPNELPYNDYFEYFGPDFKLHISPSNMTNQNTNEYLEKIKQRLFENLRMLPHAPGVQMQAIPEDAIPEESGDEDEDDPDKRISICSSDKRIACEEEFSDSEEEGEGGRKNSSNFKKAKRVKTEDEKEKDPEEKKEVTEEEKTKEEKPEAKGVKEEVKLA

Take `CCN1CCN(Cc2cnc(-c3ccc(C(=O)Nc4ccccc4N)cc3)c(C)c2)CC1`: the IC50 in data set [1] is over 25.1 µM; in the data set with HCT-116, 0.229 µM; against Histone deacetylase 1 it was 0.0186 µM. Further, the logD in data set [2] was found to be 1.2. Further, in [3], the solubility is over 2350 µM.
Turning to `Nc1ccccc1NC(=O)c1ccc(-c2ncc(CN3CCC3)cc2Cl)cc1`, the figures for the IC50 (in [1]; in the data set with HCT-116; at Histone deacetylase 1) were 22.4 µM, 0.302 µM and 0.0186 µM, respectively. In addition, in data set [4], the half-life is 5.2 h. Further, the concentration in solution in data set [3] (solubility) was 1340 µM (≈ 526 µg/mL).
`CCN1CCN(Cc2cnc(-c3ccc(C(=O)Nc4ccccc4N)cc3)c(F)c2)CC1`: the IC50 is over 31.6 µM in data set [1], 0.437 µM in the data set with HCT-116 and 0.038 µM against Histone deacetylase 1. Moreover, the solubility in data set [3] is over 2420 µM.
Regarding `CCN1CCN(Cc2cnc(-c3ccc(C(=O)Nc4ccccc4N)cc3)c(C#N)c2)CC1`, the IC50 is over 25.1 µM in data set [1], 0.138 µM in the data set on HCT-116 and 0.00977 µM at Histone deacetylase 1. Also, the results for the half-life in [5] and in data set [7] were 1.1 h and 3.2 h, respectively. In data set [6], this compound had a clearance of 47.5 mL/min/kg. The compound also had a logD in data set [2] of 1.14. Moreover, the Vd in data set [8] worked out at 3.6 L/kg. Also, the solubility in data set [3] is over 1940 µM.
Turning to `CC(C)N1CCN(Cc2cnc(-c3ccc(C(=O)Nc4ccccc4N)cc3)c(F)c2)CC1`, the IC50 is over 31.6 µM in [1], 0.646 µM with HCT-116 and 0.0331 µM on Histone deacetylase 1. This compound also gave a logD in [2] of 1.6. Also, the solubility in [3] is over 2160 µM.
For the compound `N#Cc1cccnc1-c1ccc(C(=O)Nc2ccccc2N)cc1`, in [9], the Vd is 1 L/kg. In [10], this compound showed a clearance of 56.1 mL/min/kg. Further, the IC50 in data set [1] was over 31.6 µM; in the data set on HCT-116 it was 0.288 µM; against Histone deacetylase 1 it was 0.0123 µM. The same compound yielded a logD in data set [2] of 1.58. Moreover, the solubility in [3] was determined as 35 µM (≈ 11 µg/mL).
With `CC(C)N1CCN(Cc2cnc(-c3ccc(C(=O)Nc4ccccc4N)cc3)c(Cl)c2)CC1`, the IC50 in [1] is 7.08 µM; with HCT-116 it was 0.309 µM; at Histone deacetylase 1 it was 0.0132 µM. The logD in [2] is 1.68. In addition, in data set [3], the solubility was over 1490 µM.
Turning to `Cc1cc(CN2CCN(C(C)C)CC2)cnc1-c1ccc(C(=O)Nc2ccccc2N)cc1`, in the data set on HCT-116, inhibition was half-maximal at 0.24 µM (IC50). This compound also gave a half-life in data set [11] of 3.4 h. For the same compound, the logD in [2] was 1.44. This compound came in with a solubility in data set [3] of over 2620 µM.
Take `CC(C)N1CCN(Cc2cnc(-c3ccc(C(=O)Nc4ccccc4N)cc3)c(C#N)c2)CC1`: the IC50 is 19.1 µM in [1], 0.141 µM with HCT-116 and 0.0105 µM against Histone deacetylase 1. Further, the half-life is 2 h in data set [5] and 4.3 h in data set [12]. This compound also had a clearance in [6] of 44 mL/min/kg. In [2], this compound displayed a logD of 1.28. In addition, in data set [8], the Vd amounted to 5.1 L/kg. Moreover, the solubility in [3] turned out to be 1380 µM (≈ 630 µg/mL).
As for `Cc1cc(CN2CCC2)cnc1-c1ccc(C(=O)Nc2ccccc2N)cc1`, the half-life was 5.5 h in data set [13] and 3 h in [14]. In data set [9], the Vd is 6.9 L/kg. In data set [10], this compound showed a clearance of 30.2 mL/min/kg. Further, the IC50 is 0.309 µM with HCT-116 and 0.0214 µM against Histone deacetylase 1. This compound gave a logD in [2] of 1.18. The same compound yielded a solubility in [3] of 2240 µM (≈ 834 µg/mL).
On to `CCN1CCN(Cc2cnc(-c3ccc(C(=O)Nc4ccccc4N)cc3)c(Cl)c2)CC1`, for which the IC50 was 8.32 µM in data set [1], 0.339 µM with HCT-116 and 0.0162 µM against Histone deacetylase 1. In [15], this compound showed a half-life of 4.4 h. In addition, the logD in [2] amounted to 1.81.
Take `Nc1ccccc1NC(=O)c1ccc(-c2ncc(CN3CCC3)cc2F)cc1`: the half-life in [14] is 3.6 h; in data set [16], 5.4 h. Also, the Vd in [9] was found to be 6.3 L/kg. The compound further registered a clearance in data set [10] of 34 mL/min/kg. Besides, the IC50 is over 25.1 µM in data set [1], 0.372 µM in the data set with HCT-116 and 0.0501 µM against Histone deacetylase 1. This compound also displayed a logD in data set [2] of 1.69. This compound came in with a solubility in data set [3] of 841 µM (≈ 317 µg/mL).
Regarding `N#Cc1cc(CN2CCC2)cnc1-c1ccc(C(=O)Nc2ccccc2N)cc1`, the fu in the data set on Plasma [17] worked out at 53%; with Plasma [22], 48%; in the data set on Plasma [24], 54%. Besides, the half-life is 1.9 h in data set [18]; 3.8 h in data set [14]; 5.5 h in data set [19]; 2.1 h in [21]; 3 h in data set [25]. Also, the Vd in [9] turned out to be 5.4 L/kg; in data set [23], 2.32 L/kg. In addition, the clearance in data set [20] was found to be 30 mL/min/kg; in data set [10] it was 19.6 mL/min/kg. Further, the IC50 in data set [1] was over 25.1 µM; in the data set with HCT-116, 0.138 µM; on Histone deacetylase 1, 0.00977 µM. Moreover, the logD in [2] worked out at 1.22. The same compound had a solubility in data set [3] of 746 µM (≈ 286 µg/mL). Also, the bioavailability in data set [26] came to 13%.

By IC50 is commonly meant the point on the concentration scale where inhibition reaches its midpoint. High values mean weaker potency, low ones greater potency. As usually defined, the logD is the decadic logarithm of the distribution of all forms, ionised or not, between an organic phase and buffer at a given pH. Low readings indicate a more hydrophilic compound, high ones a more lipophilic compound. For orientation: solubility means the dissolved amount per volume that the medium holds. Usually half-life stands for the time in which the quantity being followed falls by half. A lower half-life goes with fast loss. Broadly, the clearance is the rate of elimination divided by the concentration. As usually defined, the bioavailability is the share of a dose that reaches the circulation, judged against a reference dose that is usually intravenous. Low values mean poor availability, high ones good availability.

For the origin of these results see ChEMBL document CHEMBL1144843, “Design and campaign synthesis of pyridine-based histone deacetylase inhibitors” (Bioorg Med Chem Lett, 2008).
